Compounds with a hit are over-represented: about 1.8% of the library has one in this group of screens.
CHRM5 agonist: human M5 muscarinic receptor agonists, primary screen, CHO-K1 cells, Fluo-8 calcium fluorescence; 360,000 tested, 0.19% active; CHO-K1 hM5 cells; 0% DMSO wells, 100% maximal acetylcholine response; activation, % at 3 µM; Muscarinic acetylcholine receptor M5 (Homo sapiens), P08912;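 active = activation above the run's mean over test compounds plus 3 SD, cut at about 23% in these data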;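 note: signal is peak over basal fluorescence ratio across the kinetic read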
CHRM5 PAM: human M5 muscarinic receptor positive allosteric modulators, primary screen, CHO-K1 cells, Fluo-8 calcium fluorescence | Muscarinic acetylcholine receptor M5 (Homo sapiens), P08912 | CHO-K1 hM5, ACh EC20 PAM; 0% = ACh EC20, 100% = ACh EC100 | activation, % at 3 µM | 360,000 tested, 0.3% active | AID 624038, 2012;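 active = activation above the run cutoff, the mean activation of all test compounds plus 3 SD, cut at about 18% in these data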
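Replicates: One well per compound, no replicates | System: Human M5 receptor in CHO-K1 cells | Benchmarks: Low control EC20 acetylcholine (0%), high control EC100 acetylcholine (100%) | Probe or stimulus: Acetylcholine, EC20 level | Times: Fluo-8 loading 80 min at 37 °C plus 30 min room temperature | Signal: Intracellular calcium via Fluo-8 fluorescence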
CHRM4 antagonist: human M4 muscarinic receptor antagonists, primary screen, CHO cells, Fluo-8 calcium fluorescence; Muscarinic acetylcholine receptor M4 (Homo sapiens), P08173; CHO-hM4 cells, ACh EC80; inhibition, % at 3 µM; 360,000 tested, 0.73% active; AID 624125, 2012;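 active = inhibition above its plate's cutoff, the mean inhibition of sample wells plus 3 SD, cut at about 27% in these data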;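 note: 0% = acetylcholine EC80 with DMSO and 100% = DMSO without agonist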
Target sequence (P08173 whole entry, looked up): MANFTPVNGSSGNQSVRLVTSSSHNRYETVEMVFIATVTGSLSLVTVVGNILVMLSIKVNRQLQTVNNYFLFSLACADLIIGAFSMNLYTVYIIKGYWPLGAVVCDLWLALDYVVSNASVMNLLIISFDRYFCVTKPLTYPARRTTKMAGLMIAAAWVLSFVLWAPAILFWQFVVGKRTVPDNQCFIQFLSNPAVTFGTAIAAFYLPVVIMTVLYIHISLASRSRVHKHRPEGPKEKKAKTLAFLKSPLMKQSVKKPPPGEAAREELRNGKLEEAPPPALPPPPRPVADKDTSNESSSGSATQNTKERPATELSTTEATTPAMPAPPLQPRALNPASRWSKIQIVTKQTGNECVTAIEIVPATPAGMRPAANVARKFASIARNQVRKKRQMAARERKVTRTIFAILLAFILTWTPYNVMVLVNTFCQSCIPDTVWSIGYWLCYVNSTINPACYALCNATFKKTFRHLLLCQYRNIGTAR
M4 PAM: human M4 muscarinic receptor positive allosteric modulators, primary screen, CHO-K1 cells, Fluo-8 calcium fluorescence; 360,000 tested, 0.4% active; AID 624126, 2012; CHO-K1 hM4/Gqi5, ACh EC20; 0% = ACh EC20, 100% = maximal ACh; activation, % at 3 µM; Muscarinic acetylcholine receptor M4 (Homo sapiens), P08173;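 active = activation above its plate's cutoff, the mean activation of sample wells plus 3 SD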
CHRM4 agonist: human M4 muscarinic receptor agonists, primary screen, CHO-K1 cells, Fluo-8 calcium fluorescence | 360,000 tested, 0.14% active | Muscarinic acetylcholine receptor M4 (Homo sapiens), P08173 | activation, % at 3 µM | CHO-K1 hM4/Gqi5; vehicle 0%, full acetylcholine response 100%;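 active = activation above the run mean over all test wells plus 3 SD, cut at about 32% in these data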;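 note: peak over basal fluorescence ratio per well then scaled between controls; 0% = DMSO wells and 100% = acetylcholine at EC100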
M5 antag: human M5 muscarinic receptor antagonists, primary screen, CHO cells, Fluo-8 calcium fluorescence; inhibition, % at 3 µM; CHO-hM5 cells, ACh EC80; Muscarinic acetylcholine receptor M5 (Homo sapiens), P08912; 360,000 tested, 0.59% active;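 active = inhibition above a per-plate cutoff, the mean of that plate's test compounds plus 3 SD, cut at about 27% in these data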;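 note: 0% = acetylcholine EC80 with DMSO and 100% = DMSO without agonist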
* hit, by the source's call; ! = a repeat was not active.

SMILES | CHRM5 agonist | CHRM5 PAM | CHRM4 antagonist | M4 PAM | CHRM4 agonist | M5 antag
O=[N+]([O-])c1ccccc1/C=N/NC1=NCCN1 | 0 | 19* | -10 | 11 | 1 | -9
Cc1ccc(Nc2nc(-c3c(C)nc4ccccn34)cs2)cc1 | -6 | -20 | 27* | -31 | 10 | 19
O=Cc1ccc(-n2cncn2)cc1 | -1 | -5 | 9 | -4 | 2 | 18
Cc1ccc(/C=N/N2CCN(Cc3ccc(Cl)cc3)CC2)o1 | -2 | -3 | 31* | -2 | 5 | 6
N=c1c2ccccc2nc2n1CCCCCCCCCCC2 | 4 | -28 | 23 | -9 | 34* | 16
C[C@@H]1CCCCO[C@@H](CN(C)S(=O)(=O)c2ccc(Cl)cc2)[C@@H](C)CN([C@H](C)CO)C(=O)c2cc(N(C)C)ccc2O1 | -1 | 5 | -22 | 18* | 0 | 1
CC(C)(C)c1ccc(-n2ncc3c2CCCC3NC(=O)C2(C(N)=O)CC2)cc1 (configuration not stated) | 3 | -13 | 16 | -4 | 12 | 28*
O=[N+]([O-])c1cc([N+](=O)[O-])c2cc3ccccc3nc2c1 | -4 | 6 | 3 | 3 | 0 | 4
OC(C#CCCN1CCCCC1)(c1ccccc1)C1CCCCC1 (configuration not stated) | -20 | -32 | 97* | -59 | 3 | 98*
CN(C)S(=O)(=O)c1ccc(NC(=O)COc2ncnc3sccc23)cc1 | 3 | 10 | -2 | 4 | 1 | 1
CN1CCc2cccc3c2[C@H]1Cc1ccc(O)c(O)c1-3 | 0 | -18 | 81*! | -19 | 3 | 27
O=C1CCCN1CCCNc1nc(NCc2ccccc2)nc2ccsc12 | 85* | -22 | 96* | -15 | 145* | 90*
Cc1cc(OCC(=O)NCCc2cccc(F)c2)c2c(C)cc(=O)oc2c1 | -2 | 0 | -10 | 7 | 1 | 5
Cc1ccc(-c2csc(N/N=C/c3ccco3)n2)cc1 | 4 | -7 | -1 | 9 | 0 | 9
O=C(NCC1CCN(Cc2ccc(F)cc2)CC1)C1CCCN(c2ncnc3c2nc2n3CCCCC2)C1 (configuration not stated) | -9 | -2 | 36* | -11 | 0 | 1
Cc1ccc(OCC(=O)OCC(=O)Nc2sccc2C(N)=O)cc1C | 10 | -18 | 23 | -11 | 16 | 32*
Cc1cccc(C)c1-c1ccc(CN2C(CC(C)C)C(=O)N(Cc3cn(CCO)nn3)CCS2(=O)=O)cc1 (configuration not stated) | 3 | -13 | 28* | -13 | 29 | 11
CC(=O)c1cccc(-c2ccnc3c2CC(C(=O)Nc2cccc(OC(F)(F)F)c2)O3)c1 (configuration not stated) | 0 | -7 | 5 | -7 | 4 | 7
COc1ccccc1CCNC(=O)Cn1c(=O)oc2ccccc21 | -3 | -14 | 3 | -2 | 4 | 40*
COc1ccc(CN2C(=O)CN(S(C)(=O)=O)CC2(C)C(=O)Nc2c(C)cccc2C)cc1 (configuration not stated) | 1 | 3 | -7 | -2 | 5 | -10
COc1ccccc1Cc1noc(COc2cccc(C)c2C)n1 | 1 | 6 | 5 | 34* | -2 | -6
CCOC(=O)N1CCN(C(=O)CSCC(=O)Nc2nc(-c3ccc(OC)cc3)cs2)CC1 | 6 | -1 | 6 | -6 | 5 | 3
COc1ccccc1-c1noc(CCC(=O)Nc2cccnc2)n1 | 3 | -2 | -1 | -4 | 3 | 6
O=C(OCC(=O)N1N=C(c2ccc(Cl)cc2)CC1c1ccco1)c1cccnc1 (configuration not stated) | 6 | 18* | -5 | 8 | 1 | -1
O=C(CSc1ncccn1)NC1CCS(=O)(=O)C1 (configuration not stated) | -2 | 1 | -8 | 15 | 2 | 4

High-throughput results from PubChem BioAssay.
